High-throughput results as filed in PubChem.
In the library only some 1.6% were active in any assay of this set; here they are far more common.
ADAM17 inh: ADAM17 inhibition, QFRET primary screen | AID 720648 | recombinant ADAM17, EDANS/DABCYL FRET peptide cleavage | 0.83% of 370,000 active | P78536 | inhibition, % at 6.95 µM;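 active = inhibition above the mean of compounds lying between control limits plus 3 SD, set per campaign, cut at about 8.5% in these data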;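 note: 0% = DMSO-only wells as the low control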
DDE Tn6 FP inh: DD(E)-Tn6 binding inhibition, primary FP screen; P02675; Fibrin DD(E) TRITC-Tn6 fluorescence polarization displacement; inhibition, % at 8.3 µM; 0.21% of 370,000 active; AID 720509;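 active = inhibition above a per-campaign cutoff: mean of compounds within control limits plus 3 SD, cut at about 15% in these data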;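 note: 0% = median of all compound wells on the plate and 100% = blocking peptide control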
Target sequence (P02675 whole entry, looked up): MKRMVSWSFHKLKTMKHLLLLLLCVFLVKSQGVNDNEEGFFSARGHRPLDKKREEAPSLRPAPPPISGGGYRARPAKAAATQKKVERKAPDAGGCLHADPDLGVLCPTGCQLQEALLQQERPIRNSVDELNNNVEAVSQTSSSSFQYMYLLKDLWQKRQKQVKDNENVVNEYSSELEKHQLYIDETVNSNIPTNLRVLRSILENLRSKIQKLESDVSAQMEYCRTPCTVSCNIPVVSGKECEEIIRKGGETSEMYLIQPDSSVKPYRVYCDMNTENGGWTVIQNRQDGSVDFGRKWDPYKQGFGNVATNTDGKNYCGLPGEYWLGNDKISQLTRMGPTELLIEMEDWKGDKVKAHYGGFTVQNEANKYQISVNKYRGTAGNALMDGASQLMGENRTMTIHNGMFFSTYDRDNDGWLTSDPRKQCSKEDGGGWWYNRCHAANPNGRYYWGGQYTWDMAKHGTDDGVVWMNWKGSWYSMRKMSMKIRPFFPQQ
MT1-MMP act inh: MT1-MMP (human) activation inhibition; HT1080 RFP-PRO-GFP cells, GFP/RFP ratio fluorescence, overnight; percent of plate control window, DMSO zero; GFP/RFP ratio change, % at 20 µM; AID 651647; P50281; 0.061% of 360,000 active;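 active = GFP/RFP ratio change of at least 30% with cell ATP level not reduced by more than half and red fluorescence within 50% of control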
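Test system: HT1080 cells expressing an RFP-PRO-GFP fluorescent reporter construct / Compound dosing: single-point 20 µM compound, 1% DMSO / Schedule: cells overnight before dosing, compound overnight, 37 °C, 5% CO2 / Evaluation: GFP/RFP fluorescence ratio / Control set: DMSO and RFP-L50D-GFP cell wells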
ADAM10 inh: inhibits human ADAM10 | O14672 | recombinant ADAM10, EDANS/DABCYL FRET peptide cleavage, 3 h | inhibition, % at 7 µM | 0.62% of 370,000 active;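 active = inhibition above a per-campaign cutoff equal to the mean of compounds falling between control-based bounds plus 3 SD, cut at about 20% in these data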;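 note: 0% = DMSO wells while the 100% control is not disclosed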
DDE Tn7 FP inh: DD(E)-Tn7 binding inhibition, primary FP screen; 0.13% of 370,000 active; FP displacement of FITC-Tn7 peptide from fibrin DD(E); 0% = median of compound wells per plate; P02675; inhibition, % at 8.3 µM;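 active = inhibition above the mean of compounds falling within the control limits plus 3 SD of them, cut at about 14% in these data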;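 note: 0% = plate median of compound wells and 100% = 10 µM Aha-Tn7 peptide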
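Assay system: human fibrin DD(E) protein / Input: 2 µM fibrin DD(E) / Benchmarks: high control of 10 µM Aha-Tn7 peptide / Measured by: fluorescence polarization of the labelled Tn7 tracer / Medium: Tris buffer with calcium and detergent, pH 7.8 / Timing: 10 min compound pre-incubation, 3 h probe incubation at room temperature / Repeats: one replicate per compound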
DDE Tn6 FP ctr: counter-screen for inhibitors of Tn6 peptide binding to fibrin DD(E); shares compounds with DDE Tn6 FP inh; TRITC-Tn6 fluorescence polarization displacement; 0% = median of compound wells, not DMSO; inhibition, % at 8.3 µM; 2% of 680 active;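 active = inhibition above the mean of test compounds lying between the control limits plus 3 SD of those, cut at about 14% in these data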;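 note: 0% = median of compound wells and 100% = wells with Aha-Tn7 blocking peptide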
Tn6 DDE conf: confirmation of inhibitors of Tn6 binding to human fibrin DD(E). shares compounds with DDE Tn6 FP inh. FP displacement of TRITC-Tn6 peptide from DD(E); 0% = per-plate median of test wells. inhibition, % at 8.3 µM. 10% of 680 active. AID 720631;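 active = inhibition above the mean of compounds lying within the control limits plus 3 SD, cut at about 16% in these data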;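 note: 100% = high control wells holding a competing inhibitor peptide at 10 µM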
The depositor's hits bear a star.

What do the screens show for `Cc1ccc(S(=O)(=O)N2CCN(C(=O)COC(=O)C3CCC3)CC2)cc1`?
ADAM17 inh: -1; DDE Tn6 FP inh: 18*; MT1-MMP act inh: 4; ADAM10 inh: 1; DDE Tn7 FP inh: 3; DDE Tn6 FP ctr: 11; Tn6 DDE conf: 4

What do the screens show for `CCCS(=O)(=O)N1CCN(C(=O)c2ccc(-c3ccccc3)cc2)CC1`?
ADAM17 inh: -2; DDE Tn6 FP inh: 15*; MT1-MMP act inh: 1; ADAM10 inh: 5; DDE Tn7 FP inh: 11; DDE Tn6 FP ctr: -4; Tn6 DDE conf: -7

Results for COC(=O)c1cc(Br)c(=O)n(CCN2CCCC2)c1 ?
ADAM17 inh: -3; DDE Tn6 FP inh: 17*; MT1-MMP act inh: 0; ADAM10 inh: -1; DDE Tn7 FP inh: 2; DDE Tn6 FP ctr: -3; Tn6 DDE conf: -5

What do the screens show for `CCN(CC)c1ccc2cc(C(N)=O)c(=O)oc2c1`?
ADAM17 inh: -51; DDE Tn6 FP inh: 20*; MT1-MMP act inh: -14; ADAM10 inh: -169; DDE Tn7 FP inh: -8; DDE Tn6 FP ctr: 1; Tn6 DDE conf: 0

What do the screens show for `O=C(Cn1cc([N+](=O)[O-])cn1)N1CCc2ccccc2C1`?
ADAM17 inh: -3; DDE Tn6 FP inh: 15*; MT1-MMP act inh: -3; ADAM10 inh: 2; DDE Tn7 FP inh: 6; DDE Tn6 FP ctr: -7; Tn6 DDE conf: -10

What do the screens show for `C=CCN(C(=O)[C@@H](C)[C@@H](O)c1ccc(C(C)=O)cc1)c1ccccc1`?
ADAM17 inh: -4; DDE Tn6 FP inh: 10; ADAM10 inh: -3; DDE Tn7 FP inh: -2

What do the screens show for `COC(=O)[C@]12C[C@H](CC(=O)N3CCCCC3)C(=O)N(Cc3ccc(Cl)cc3Cl)C1=C[C@H](C(C)(C)C)O[C@@H]2C`?
ADAM17 inh: -4; DDE Tn6 FP inh: 1; ADAM10 inh: -6; DDE Tn7 FP inh: 0

Results for CCCCOc1ccc(C(=O)NC2CCCCN(Cc3ccccc3C)C2=O)cc1 (configuration not stated) ?
ADAM17 inh: 0; DDE Tn6 FP inh: 2; ADAM10 inh: 1; DDE Tn7 FP inh: -2

What do the screens show for `Cc1cccc(CNC(=O)NC2CCCCN(Cc3cccc(Cl)c3)C2=O)c1` (configuration not stated)?
ADAM17 inh: 2; DDE Tn6 FP inh: -6; ADAM10 inh: -4; DDE Tn7 FP inh: -3

How did Cc1cc(C)n2c(Nc3c(C)cccc3C)c(-c3ccccn3)nc2n1 do in these assays?
ADAM17 inh: -4; DDE Tn6 FP inh: 16*; MT1-MMP act inh: -8; ADAM10 inh: -11; DDE Tn7 FP inh: 6; DDE Tn6 FP ctr: 4; Tn6 DDE conf: 2

What do the screens show for `COC(=O)C1CN(C(=O)OC(C)(C)C)C2=C1C(=O)CC(C)(C(=O)OC(C)(C)C)C2` (configuration not stated)?
ADAM17 inh: -3; DDE Tn6 FP inh: -6; ADAM10 inh: -3; DDE Tn7 FP inh: 5

What do the screens show for `COc1ccccc1CC(=O)NCCN1C(=O)C2C3C=CC(C3)C2C1=O` (configuration not stated)?
ADAM17 inh: -3; DDE Tn6 FP inh: -1; ADAM10 inh: -5; DDE Tn7 FP inh: 3

Results for COc1ccc(-c2nnc3sc(-c4ccco4)nn23)cc1OC ?
ADAM17 inh: -1; DDE Tn6 FP inh: 15*; MT1-MMP act inh: 5; ADAM10 inh: -6; DDE Tn7 FP inh: 4; DDE Tn6 FP ctr: 8; Tn6 DDE conf: -6

How did CN(C)c1cccc(O)c1 do in these assays?
ADAM17 inh: -3; DDE Tn6 FP inh: 34*; MT1-MMP act inh: 6; ADAM10 inh: -10; DDE Tn7 FP inh: -4; DDE Tn6 FP ctr: 0; Tn6 DDE conf: 3

How did O=C(OCC#CCSc1nnc(-c2cccc3ccccc23)o1)c1cccc(C(F)(F)F)c1 do in these assays?
ADAM17 inh: -4; DDE Tn6 FP inh: -3; ADAM10 inh: -6; DDE Tn7 FP inh: 3

Results for CN(Cc1ccccc1)C(=O)OCc1cn(Cc2ccc(F)cc2F)nn1 ?
ADAM17 inh: -6; DDE Tn6 FP inh: 17*; ADAM10 inh: 0; DDE Tn7 FP inh: 2; DDE Tn6 FP ctr: 6; Tn6 DDE conf: 5

Results for CC1=C([N+](=O)[O-])C(c2ccccc2)C2=C(N1)c1ccccc1C2=O (configuration not stated) ?
ADAM17 inh: 1; DDE Tn6 FP inh: 0; MT1-MMP act inh: 13; ADAM10 inh: 5; DDE Tn7 FP inh: 5

How did Cc1ccc(C(=O)Oc2cccc(-n3cnnn3)c2)cc1 do in these assays?
ADAM17 inh: -1; DDE Tn6 FP inh: -2; MT1-MMP act inh: -2; ADAM10 inh: -3; DDE Tn7 FP inh: 6

Results for COc1cc(/C=C2/SC(=S)N(Cc3ccccc3)C2=O)cc(Cl)c1O ?
ADAM17 inh: -4; DDE Tn6 FP inh: 5; MT1-MMP act inh: 9; ADAM10 inh: 1; DDE Tn7 FP inh: 5

How did COc1ccc(C2=Nn3c(nnc3-c3ccncc3)SC2)cc1OC do in these assays?
ADAM17 inh: 0; DDE Tn6 FP inh: 19*; MT1-MMP act inh: -9; ADAM10 inh: -3; DDE Tn7 FP inh: -4; DDE Tn6 FP ctr: -2; Tn6 DDE conf: -6

What do the screens show for `COc1cccc(OCC(=O)Nc2ccccc2NC(C)=O)c1`?
ADAM17 inh: -1; DDE Tn6 FP inh: 17*; MT1-MMP act inh: 1; ADAM10 inh: 8; DDE Tn7 FP inh: -7; DDE Tn6 FP ctr: -1; Tn6 DDE conf: -2

Results for CSc1cccc(NC(=O)NCc2cccc(CNC(=O)Nc3cccc(SC)c3)c2)c1 ?
ADAM17 inh: -5; DDE Tn6 FP inh: 27*; MT1-MMP act inh: -2; ADAM10 inh: 3; DDE Tn7 FP inh: 8; DDE Tn6 FP ctr: 5; Tn6 DDE conf: -4

What do the screens show for `O=C(COC(=O)/C=C/c1ccco1)Nc1ncc(C(F)(F)F)cc1Cl`?
ADAM17 inh: -2; DDE Tn6 FP inh: 16*; MT1-MMP act inh: -4; ADAM10 inh: -12; DDE Tn7 FP inh: 1; DDE Tn6 FP ctr: -7; Tn6 DDE conf: -7

Results for O=C(N/N=C/c1cccnc1)C(=O)N1CCCCCC1 ?
ADAM17 inh: 4; DDE Tn6 FP inh: 15*; MT1-MMP act inh: 2; ADAM10 inh: 3; DDE Tn7 FP inh: 7; DDE Tn6 FP ctr: -3; Tn6 DDE conf: -4

What do the screens show for `COc1ccc(C[N+]2=C(N)N[C@@]3(C=C(C)Cn4c(=O)n(-c5ccccc5)c(=O)n43)C2)c(OC)c1`?
ADAM17 inh: 0; DDE Tn6 FP inh: -9; ADAM10 inh: -4; DDE Tn7 FP inh: 2
